The values below come from ChEMBL document CHEMBL1137141, “Synthesis of new coumarin 3-(N-aryl) sulfonamides and their anticancer activity” (2004).

Holding throughout (assay type): functional
For one assay, the system named is BT-20. Description: Concentration required to inhibit growth of BT20 cells by 50% after 96h of treatment. The note with it: Homo sapiens, BT-20, 96 h. The procedure, abridged: (§1)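 Cells (1 × 10⁵) were plated in 6-well dishes. Test agents were added 24 h later at five concentrations over a 2-log span (1–100 µM) and left on continuously for 96 h. Viable cells were counted by trypan blue exclusion on a hemacytometer and expressed as a percentage of DMSO-treated wells. GI50 was read from dose–response curves of % cells versus concentration.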

For the next assay, the system named is NCI-H157. Description: Concentration required to inhibit growth of H157 cells by 50% after 96h of treatment. The conditions noted are these: Homo sapiens, NCI-H157, 96 h. The method in brief:
as §1

The subject of the next assay is K562. Briefly: Concentration required to inhibit growth of K562 cells by 50% after 96h of treatment. The note with it: Homo sapiens, K562, 96 h. The procedure, abridged:
as §1

A further assay deals with DLD-1. Briefly: Concentration required to inhibit growth of DLD-1 cells by 50% after 96h of treatment. The note with it: Homo sapiens, DLD-1, 96 h. The method in brief:
as §1

The test system of the next assay is DU-145. Description: Concentration required to inhibit growth of DU145 cells by 50% after 96h of treatment. The note with it: Homo sapiens, DU-145, 96 h. The method in brief: as §1

The term GI50 denotes the concentration giving 50% growth inhibition. Higher therefore signals lower sensitivity of the cells. For the compound `COc1ccc(NS(=O)(=O)c2cc3cccc(Br)c3oc2=O)cc1`, the GI50 in the assay with BT-20 came out at 16 µM; with NCI-H157, 18 µM; with K562 it was 14 µM; with DLD-1, 20 µM; with DU-145, 15 µM.
On to `CCOc1cccc2cc(S(=O)(=O)Nc3ccc(F)c(N)c3)c(=O)oc12`, for which the GI50 in the assay with BT-20 was determined as 54 µM; with NCI-H157 it was 72 µM; in the assay with K562 it was 42 µM; in the assay on DLD-1 it was 80 µM; in the assay on DU-145, 48 µM.
For the compound `COc1ccc(NS(=O)(=O)c2cc3cc(Cl)ccc3oc2=O)cc1O`, the GI50 came out at 65 µM in the assay with BT-20; 76 µM with NCI-H157; 51 µM in the assay with K562; 82 µM in the assay on DLD-1; 42 µM in the assay on DU-145.
As for `COc1ccc2oc(=O)c(S(=O)(=O)Nc3ccc(Br)cc3)cc2c1`, the 50% growth inhibitory concentration (GI50) in the assay on BT-20 was 18 µM; with NCI-H157, 32 µM; in the assay with K562 it was 27 µM; in the assay with DLD-1 it was 38 µM; in the assay with DU-145, 25 µM.
On to `O=c1oc2c(Br)cccc2cc1S(=O)(=O)Nc1ccc(Br)cc1`, for which the GI50 stood at 12 µM with BT-20; 15 µM in the assay on NCI-H157; 16 µM in the assay on K562; 14 µM in the assay on DLD-1; 12 µM in the assay on DU-145.
As for `COc1ccc(NS(=O)(=O)c2cc3cc(Cl)ccc3oc2=O)cc1`, the GI50 stood at 27 µM in the assay with BT-20; 28 µM with NCI-H157; 23 µM in the assay on K562; 32 µM in the assay on DLD-1; 22 µM in the assay on DU-145.
On to `CCOc1cccc2cc(S(=O)(=O)Nc3ccc(Br)cc3)c(=O)oc12`, for which the GI50 in the assay with BT-20 was 64 µM; with NCI-H157 it was 74 µM; in the assay on K562, 58 µM; in the assay with DLD-1 it was 85 µM; in the assay on DU-145, 52 µM.
As for `COc1ccc2oc(=O)c(S(=O)(=O)Nc3ccc(F)c(N)c3)cc2c1`, the GI50 in the assay on BT-20 was determined as 68 µM; with NCI-H157 it was 78 µM; in the assay with K562 it was 44 µM; in the assay with DLD-1, 92 µM; in the assay with DU-145 it was 56 µM.
With `O=c1oc2c(Cl)cccc2cc1S(=O)(=O)Nc1ccc(Br)cc1`, the GI50 stood at 17 µM in the assay on BT-20; 16 µM in the assay on NCI-H157; 11 µM in the assay on K562; 18 µM in the assay with DLD-1; 14 µM with DU-145.
On the same counts, the results for `CCOc1cccc2cc(S(=O)(=O)Nc3ccc(OC)cc3)c(=O)oc12` are 52 µM, 74 µM, 48 µM, 78 µM and 57 µM.
